Results taken from ChEMBL document CHEMBL3526081 (Drug Metab Dispos, 2011).

Legend:
[1] = Drug level in Swiss-Hauschka (ICR) mouse liver microsomes treated with 100 uM cinobufagin at 37 degC after 30 mins by UFLC-ESI-MS analysis in presence of NADPH-generating system; type: ADME; settings: 0.5 h
In short: (§1)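 Liver microsomes (0.3 mg protein/ml) incubated with 100 µM substrate at 37°C for 30 min, in 100 mM potassium phosphate pH 7.4 with NADPH-generating system (1 mM NADP+, 10 mM glucose 6-phosphate, 1 unit/ml G6PDH, 4 mM MgCl2). Acetonitrile ≤1% final. Stopped with ice-cold acetonitrile and centrifuged. Metabolites identified by UFLC-ESI-MS and quantified by UFLC-DAD at 294 nm against authentic standard curves.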

Liver microsome [2] = test: Retention time in Sprague-Dawley rat liver microsomes treated with 100 uM cinobufagin at 37 degC after 30 mins by UFLC-DAD-ESI-MS analysis; type: ADME; settings: 0.5 h
In short: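 Male Sprague-Dawley rat microsomes (0.3 mg/ml) were incubated with CB (100 µM) at 37°C for 30 min, with and without NADPH-generating system. Separation was on an ODS column at 40°C using an acetonitrile/0.5% formic acid water gradient at 0.4 ml/min, with DAD detection at 294 nm plus ESI-MS.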

[3] = Drug level in Colony-bred Chinese Bama minipig liver microsomes treated with 100 uM cinobufagin at 37 degC after 30 mins by UFLC-ESI-MS analysis in presence of NADPH-generating system; type: ADME, Sus scrofa; settings: pig, 0.5 h; in short: as §1
Liver microsome [4] = test: Drug level in beagle dog liver microsomes treated with 100 uM cinobufagin at 37 degC after 30 mins by UFLC-ESI-MS analysis in presence of NADPH-generating system; type: ADME, Canis lupus familiaris; settings: 0.5 h; in short: as §1
[5] = Drug level in cynomolgus monkey liver microsomes treated with 100 uM cinobufagin at 37 degC after 30 mins by UFLC-ESI-MS analysis in presence of NADPH-generating system; type: ADME, Macaca fascicularis; settings: 0.5 h; in short: as §1
[6] = Cytotoxicity against human Bel7402 cells assessed as againsthibition of cell growth after 72 hrs; type: cell-based; settings: Bel-7402, 72 h
In short: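 Bel-7402 hepatoma cells grown in RPMI 1640 with 10% FBS and 1% penicillin/streptomycin, trypsinised, seeded and exposed to serial dilutions for 72 h at 37°C.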

Cytochrome P450 2C19 = Cytochrome P450 2C19 (Homo sapiens, UniProt P33261); test: Drug level in human recombinant CYP2C19 expressed in insect cells coexpressing NADPH-P450 reductase measured per pmol of enzyme treated with 100 uM cinobufagin at 37 degC after 30 mins by UFLC-DAD-ESI-MS analysis; type: ADME; settings: 0.5 h
Cytochrome P450 3A4 = Cytochrome P450 3A4 (Homo sapiens, UniProt P08684); test: Drug level in human recombinant CYP3A4 expressed in insect cells coexpressing NADPH-P450 reductase measured per pmol of enzyme treated with 50 uM cinobufagin at 37 degC after 30 mins by UFLC-DAD-ESI-MS analysis; settings: 0.5 h
Cytochrome P450 2B6 = molecular target: T1, Cytochrome P450 2B6 (Homo sapiens, UniProt P20813); test: Drug level in human recombinant CYP2B6 expressed in insect cells coexpressing NADPH-P450 reductase measured per pmol of enzyme treated with 50 uM cinobufagin at 37 degC after 30 mins by UFLC-DAD-ESI-MS analysis; settings: 0.5 h
T1 sequence (P20813 whole entry): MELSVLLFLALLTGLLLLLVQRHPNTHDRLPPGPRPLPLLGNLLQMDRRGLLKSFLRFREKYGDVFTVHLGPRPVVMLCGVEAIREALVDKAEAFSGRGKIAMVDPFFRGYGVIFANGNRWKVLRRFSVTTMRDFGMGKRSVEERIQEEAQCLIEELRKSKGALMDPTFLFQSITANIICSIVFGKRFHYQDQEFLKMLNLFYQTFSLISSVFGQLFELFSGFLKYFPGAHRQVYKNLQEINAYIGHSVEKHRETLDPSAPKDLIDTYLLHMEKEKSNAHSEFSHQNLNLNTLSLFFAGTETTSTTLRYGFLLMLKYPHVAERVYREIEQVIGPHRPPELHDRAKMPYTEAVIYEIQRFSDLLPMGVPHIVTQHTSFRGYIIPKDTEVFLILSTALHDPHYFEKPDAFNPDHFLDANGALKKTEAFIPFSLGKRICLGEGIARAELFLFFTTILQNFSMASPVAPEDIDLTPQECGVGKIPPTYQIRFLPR

Cytochrome P450 2C8 = molecular target: T2, Cytochrome P450 2C8 (Homo sapiens, UniProt P10632); test: Drug level in human recombinant CYP2C8 expressed in insect cells coexpressing NADPH-P450 reductase measured per pmol of enzyme treated with 50 uM cinobufagin at 37 degC after 30 mins by UFLC-DAD-ESI-MS analysis; settings: 0.5 h
T2 sequence (P10632 whole entry): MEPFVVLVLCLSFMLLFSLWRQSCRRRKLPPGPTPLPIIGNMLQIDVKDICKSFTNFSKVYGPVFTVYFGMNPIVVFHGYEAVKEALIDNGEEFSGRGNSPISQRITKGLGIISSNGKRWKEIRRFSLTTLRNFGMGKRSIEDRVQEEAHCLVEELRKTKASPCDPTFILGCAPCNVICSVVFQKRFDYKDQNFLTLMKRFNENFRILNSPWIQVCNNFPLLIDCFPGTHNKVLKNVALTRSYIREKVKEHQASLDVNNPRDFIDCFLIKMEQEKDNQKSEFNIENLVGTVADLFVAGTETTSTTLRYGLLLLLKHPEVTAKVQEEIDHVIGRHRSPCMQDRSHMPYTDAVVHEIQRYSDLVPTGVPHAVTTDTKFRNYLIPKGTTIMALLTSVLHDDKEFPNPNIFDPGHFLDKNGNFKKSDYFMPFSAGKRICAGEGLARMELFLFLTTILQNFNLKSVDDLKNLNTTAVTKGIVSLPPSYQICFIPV

Cytochrome P450 2C9 = Cytochrome P450 2C9 (Homo sapiens, UniProt P11712); test: Drug level in human recombinant CYP2C9 expressed in insect cells coexpressing NADPH-P450 reductase measured per pmol of enzyme treated with 50 uM cinobufagin at 37 degC after 30 mins by UFLC-DAD-ESI-MS analysis; settings: 0.5 h
Cytochrome P450 2D6 = Cytochrome P450 2D6 (Homo sapiens, UniProt P10635); test: Drug level in human recombinant CYP2D6 expressed in insect cells coexpressing NADPH-P450 reductase measured per pmol of enzyme treated with 50 uM cinobufagin at 37 degC after 30 mins by UFLC-DAD-ESI-MS analysis; settings: 0.5 h
Chain of Cytochrome P450 2D6 (P10635 whole entry): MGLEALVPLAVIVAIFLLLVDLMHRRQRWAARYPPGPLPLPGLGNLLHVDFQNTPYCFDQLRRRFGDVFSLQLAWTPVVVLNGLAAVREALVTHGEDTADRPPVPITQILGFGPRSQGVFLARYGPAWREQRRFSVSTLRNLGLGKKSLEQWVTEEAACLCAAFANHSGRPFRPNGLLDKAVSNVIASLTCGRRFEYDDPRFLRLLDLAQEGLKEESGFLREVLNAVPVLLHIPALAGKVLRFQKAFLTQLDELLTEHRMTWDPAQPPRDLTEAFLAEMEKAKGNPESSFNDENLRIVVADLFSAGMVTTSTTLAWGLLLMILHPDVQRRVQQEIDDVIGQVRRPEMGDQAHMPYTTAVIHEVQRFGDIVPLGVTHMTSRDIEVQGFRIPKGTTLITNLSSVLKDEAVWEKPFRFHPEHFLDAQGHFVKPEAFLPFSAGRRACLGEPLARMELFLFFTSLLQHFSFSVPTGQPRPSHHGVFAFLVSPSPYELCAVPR

Chain of Cytochrome P450 3A4 (P08684 whole entry): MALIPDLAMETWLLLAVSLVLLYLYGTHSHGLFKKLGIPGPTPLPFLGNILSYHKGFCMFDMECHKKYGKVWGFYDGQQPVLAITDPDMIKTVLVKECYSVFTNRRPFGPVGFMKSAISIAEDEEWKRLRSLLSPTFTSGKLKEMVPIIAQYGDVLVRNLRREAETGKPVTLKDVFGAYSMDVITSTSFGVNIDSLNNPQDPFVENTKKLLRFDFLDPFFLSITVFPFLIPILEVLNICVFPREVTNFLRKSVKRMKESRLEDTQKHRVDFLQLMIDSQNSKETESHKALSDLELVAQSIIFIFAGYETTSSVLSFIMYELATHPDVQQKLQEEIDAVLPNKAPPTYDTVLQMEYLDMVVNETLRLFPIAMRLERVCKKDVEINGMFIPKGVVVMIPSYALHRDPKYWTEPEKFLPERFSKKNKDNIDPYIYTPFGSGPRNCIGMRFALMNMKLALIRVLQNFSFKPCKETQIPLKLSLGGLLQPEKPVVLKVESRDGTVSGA
Chain of Cytochrome P450 2C19 (P33261 whole entry): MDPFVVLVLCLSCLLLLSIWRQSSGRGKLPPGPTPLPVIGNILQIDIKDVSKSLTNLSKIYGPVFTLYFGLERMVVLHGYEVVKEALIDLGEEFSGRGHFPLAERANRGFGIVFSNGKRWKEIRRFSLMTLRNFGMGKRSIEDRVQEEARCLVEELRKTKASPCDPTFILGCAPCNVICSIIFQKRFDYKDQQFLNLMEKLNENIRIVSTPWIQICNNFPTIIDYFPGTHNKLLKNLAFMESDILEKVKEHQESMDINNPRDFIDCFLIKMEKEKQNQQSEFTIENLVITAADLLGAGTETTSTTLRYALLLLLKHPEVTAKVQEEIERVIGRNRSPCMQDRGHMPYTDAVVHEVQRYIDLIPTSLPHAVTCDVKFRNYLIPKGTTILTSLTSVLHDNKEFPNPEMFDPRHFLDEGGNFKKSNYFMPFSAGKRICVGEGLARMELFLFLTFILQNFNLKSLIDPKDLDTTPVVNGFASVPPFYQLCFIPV
Chain of Cytochrome P450 2C9 (P11712 whole entry): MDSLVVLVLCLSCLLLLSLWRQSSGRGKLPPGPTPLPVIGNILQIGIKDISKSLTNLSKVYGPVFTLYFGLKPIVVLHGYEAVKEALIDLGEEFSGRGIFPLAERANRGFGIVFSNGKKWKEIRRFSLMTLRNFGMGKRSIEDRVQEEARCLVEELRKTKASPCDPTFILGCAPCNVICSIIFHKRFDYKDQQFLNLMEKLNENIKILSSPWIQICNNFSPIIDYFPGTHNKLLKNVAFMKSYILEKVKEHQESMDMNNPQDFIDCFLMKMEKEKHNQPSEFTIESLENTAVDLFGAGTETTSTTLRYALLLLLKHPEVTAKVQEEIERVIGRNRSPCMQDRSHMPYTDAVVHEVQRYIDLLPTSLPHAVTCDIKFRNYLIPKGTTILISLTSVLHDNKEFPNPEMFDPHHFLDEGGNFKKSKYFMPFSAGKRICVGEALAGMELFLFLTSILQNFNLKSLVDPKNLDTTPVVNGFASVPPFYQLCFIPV

SMILES	Drug metabolism [1]	Retention_time (Liver microsome [2]) [min]	Drug metabolism [3]	Drug metabolism (Liver microsome [4])	Drug metabolism [5]	IC50 [6] [µM]	Drug metabolism (Cytochrome P450 2C19) [pmol/min]	Drug metabolism (Cytochrome P450 3A4) [pmol/min]	Drug metabolism (Cytochrome P450 2B6) [pmol/min]	Drug metabolism (Cytochrome P450 2C8) [pmol/min]	Drug metabolism (Cytochrome P450 2C9) [pmol/min]	Drug metabolism (Cytochrome P450 2D6) [pmol/min]
CC(=O)O[C@H]1[C@H]2O[C@]23[C@@H]2CC[C@@H]4C[C@@H](O)C[C@H](O)[C@]4(C)[C@H]2CC[C@]3(C)[C@H]1c1ccc(=O)oc1	metabolite_detected	7.35	metabolite_detected	metabolite_detected	metabolite_detected	0.37	< 0.01	14.01	< 0.01	< 0.01	< 0.01	< 0.01
CC(=O)O[C@H]1[C@H]2O[C@]23[C@@H]2CC[C@@H]4C[C@@H](O)CC[C@]4(C)[C@H]2CC[C@]3(C)[C@H]1c1ccc(=O)oc1 [CINOBUFAGIN]						0.049						
CC(=O)O[C@H]1[C@H]2O[C@]23[C@@H]2CC[C@]4(O)C[C@@H](O)CC[C@]4(C)[C@H]2CC[C@]3(C)[C@H]1c1ccc(=O)oc1 [CINOBUFOTALIN]	metabolite_detected	7.6	metabolite_detected	metabolite_detected	metabolite_detected	8.62	< 0.01	26.02	< 0.01	< 0.01	< 0.01	< 0.01
